Measurements taken from ChEMBL document CHEMBL1145471, “Small molecule regulators of autophagy identified by an image-based high-throughput screen” (Proc Natl Acad Sci U S A, 2007).
Where a SMILES comes first, the peptide text is derived from it. [ ]: non-standard residue; d: D form. Nle = CCCC[C@H](N)C(=O)O

Assays:
Assay type in all cases: functional
[1] = system: H4; experiment: Increase in light chain 3-GFP+ autophagosome vesicle number per cell in human H4 cells at 4.3 uM after 24 hrs by high throughput fluorescence microscopy relative to control
Method in brief: (§1)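 H4 cells stably expressing LC3-GFP were grown in DMEM with 10% FBS and 2 mM L-glutamine at 37°C, 5% CO2. They were exposed to each compound for 24 h, with DMSO as negative and rapamycin as positive control. Cells were then fixed in 4% paraformaldehyde and stained with 3 μg/ml DAPI. High-throughput fluorescence imaging scored LC3-GFP spot number, size and intensity, expressed relative to DMSO. Mean ± SD of triplicates; experiments repeated three times.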

[2] = system: H4; experiment: Increase in light chain 3-GFP+ autophagosome vesicle area per cell in human H4 cells at 4.3 uM after 24 hrs by high throughput fluorescence microscopy relative to control
Method in brief: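 H4 cells stably expressing LC3-GFP, seeded in 96-well plates and exposed to compound for 24 h; screening concentrations were 3–12 μM, with rapamycin 0.22 μM and bafilomycin A1 0.40 μM. Cells fixed in 4% paraformaldehyde and stained with 3 μg/ml DAPI. Number, size and intensity of LC3-GFP spots measured by high-throughput fluorescence microscopy and expressed as percent of DMSO-treated wells. Rapamycin was the positive control. Triplicate wells, mean ± SD; experiments repeated three times.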

[3] = system: H4; experiment: Increase in light chain 3-GFP+ autophagosome vesicle intensity per cell in human H4 cells at 4.3 uM after 24 hrs by high throughput fluorescence microscopy relative to control; method in brief: as §1
[4] = system: H4; experiment: Induction of light chain 3-GFP level in human H4 cells at 4.3 uM after 24 hrs by high throughput fluorescence microscopy relative to control
Method in brief: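 H4 cells stably expressing LC3-GFP, grown in DMEM with 10% FBS, penicillin/streptomycin and 2 mM L-glutamine at 37°C, 5% CO2. Cells were seeded in 96-well plates and exposed to library compounds at 3–12 μM for 24 h, then fixed in 4% paraformaldehyde and stained with 3 μg/ml DAPI. LC3-GFP spot number, size and intensity were measured by high-throughput fluorescence microscopy and expressed relative to DMSO. Triplicates, mean ± SD.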

[5] = system: H4; experiment: Increase in light chain 3-GFP+ autophagosome vesicle number per cell in human H4 cells at 6.5 uM after 24 hrs by high throughput fluorescence microscopy relative to control
Method in brief: (§2)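 H4 cells stably expressing LC3-GFP, kept in DMEM/10% FBS at 37°C, 5% CO2, were seeded in 96-well plates and exposed to compound for 24 h. Cells were then fixed in 4% paraformaldehyde and stained with 3 μg/ml DAPI. Automated fluorescence microscopy scored the number, size and intensity of LC3-GFP spots. Values are percent of DMSO wells, in triplicate, mean ± SD. Rapamycin served as positive control.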

[6] = system: H4; experiment: Increase in light chain 3-GFP+ autophagosome vesicle area per cell in human H4 cells at 6.5 uM after 24 hrs by high throughput fluorescence microscopy relative to control
Method in brief: (§3)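 H4 cells stably expressing LC3-GFP, seeded in 96-well plates and exposed to compound for 24 h; fixed in 4% paraformaldehyde, nuclei stained with 3 μg/ml DAPI. Automated fluorescence microscopy scored number, size and intensity of LC3-GFP spots; values expressed relative to DMSO-treated wells, rapamycin positive control. Triplicate wells, mean ± SD; experiments repeated three times.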

[7] = system: H4; experiment: Increase in light chain 3-GFP+ autophagosome vesicle intensity per cell in human H4 cells at 6.5 uM after 24 hrs by high throughput fluorescence microscopy relative to control; method in brief: as §3
[8] = system: H4; experiment: Effect on FYVE-RFP+ vesicle intensity per cell in human H4 cells after 2 hrs relative to control; parameters: concentration or dose not given beside the values
Method in brief: (§4)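 H4 cells stably expressing FYVE-RFP (H4-FYVE), grown in DMEM with 10% FBS, penicillin/streptomycin and 2 mM L-glutamine at 37°C, 5% CO2, seeded in 96-well plates and exposed to compound. Fixed in 4% paraformaldehyde, nuclei stained with 3 μg/ml DAPI, FYVE-RFP+ vesicles quantified by high-throughput fluorescence microscopy against DMSO control. Triplicate wells, mean ± SD.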

[9] = system: H4; experiment: Effect on FYVE-RFP+ vesicle intensity per cell in human H4 cells after 4 hrs relative to control; parameters: concentration or dose not given beside the values; method in brief: as §4
[10] = system: H4; experiment: Effect on FYVE-RFP+ vesicle intensity per cell in human H4 cells after 8 hrs relative to control; parameters: concentration or dose not given beside the values; method in brief: as §4
[11] = system: H4; experiment: Increase in long-lived protein degradation in human H4 cells after 1 hr relative to control; parameters: concentration or dose not given beside the values
[12] = system: H4; experiment: Increase in long-lived protein degradation in human H4 cells after 2 hrs relative to control; parameters: concentration or dose not given beside the values
[13] = system: H4; experiment: Increase in long-lived protein degradation in human H4 cells after 4 hrs relative to control; parameters: concentration or dose not given beside the values
[14] = system: H4; experiment: Increase in long-lived protein degradation in human H4 cells after 24 hrs relative to control; parameters: concentration or dose not given beside the values
[15] = system: H4; experiment: Induction of light chain 3-GFP level in human H4 cells at 6.5 uM after 24 hrs by high throughput fluorescence microscopy relative to control; method in brief: as §2
[16] = system: H4; experiment: Increase in light chain 3-GFP+ autophagosome vesicle number per cell in human H4 cells at 6.3 uM after 24 hrs by high throughput fluorescence microscopy relative to control; method in brief: as §2
[17] = system: H4; experiment: Increase in light chain 3-GFP+ autophagosome vesicle area per cell in human H4 cells at 6.3 uM after 24 hrs by high throughput fluorescence microscopy relative to control; method in brief: as §3
[18] = system: H4; experiment: Increase in light chain 3-GFP+ autophagosome vesicle intensity per cell in human H4 cells at 6.3 uM after 24 hrs by high throughput fluorescence microscopy relative to control; method in brief: as §3
[19] = system: H4; experiment: Induction of light chain 3-GFP level in human H4 cells at 6.3 uM after 24 hrs by high throughput fluorescence microscopy relative to control; method in brief: as §2
[20] = system: H4; experiment: Induction of light chain 3-GFP level in human H4 cells at 6.0 uM after 24 hrs by high throughput fluorescence microscopy relative to control; method in brief: as §2
[21] = system: H4; experiment: Increase in light chain 3-GFP+ autophagosome vesicle area per cell in human H4 cells at 6.0 uM after 24 hrs by high throughput fluorescence microscopy relative to control; method in brief: as §3
[22] = system: H4; experiment: Increase in light chain 3-GFP+ autophagosome vesicle intensity per cell in human H4 cells at 6.0 uM after 24 hrs by high throughput fluorescence microscopy relative to control; method in brief: as §3
[23] = system: H4; experiment: Decrease in FYVE-RFP+ vesicle intensity per cell in human H4 cells after 2 hrs relative to control; parameters: concentration or dose not given beside the values; method in brief: as §4
[24] = system: H4; experiment: Decrease in FYVE-RFP+ vesicle intensity per cell in human H4 cells after 4 hrs relative to control; parameters: concentration or dose not given beside the values; method in brief: as §4
[25] = system: H4; experiment: Decrease in FYVE-RFP+ vesicle intensity per cell in human H4 cells after 8 hrs relative to control; parameters: concentration or dose not given beside the values; method in brief: as §4
[26] = system: H4; experiment: Increase in light chain 3-GFP+ autophagosome vesicle number per cell in human H4 cells at 6.0 uM after 24 hrs by high throughput fluorescence microscopy relative to control; method in brief: as §2
[27] = system: H4; experiment: Increase in light chain 3-GFP+ autophagosome vesicle area per cell in human H4 cells at 5.4 uM after 24 hrs by high throughput fluorescence microscopy relative to control; method in brief: as §3
[28] = system: H4; experiment: Increase in light chain 3-GFP+ autophagosome vesicle intensity per cell in human H4 cells at 5.4 uM after 24 hrs by high throughput fluorescence microscopy relative to control; method in brief: as §3
[29] = system: H4; experiment: Increase in light chain 3-GFP+ autophagosome vesicle number per cell in human H4 cells at 5.4 uM after 24 hrs by high throughput fluorescence microscopy relative to control; method in brief: as §2
[30] = system: H4; experiment: Induction of light chain 3-GFP level in human H4 cells at 5.4 uM after 24 hrs by high throughput fluorescence microscopy relative to control; method in brief: as §2
[31] = system: H4; experiment: Increase in light chain 3-GFP+ autophagosome vesicle number per cell in human H4 cells at 7.3 uM after 24 hrs by high throughput fluorescence microscopy relative to control; method in brief: as §2
[32] = system: H4; experiment: Increase in light chain 3-GFP+ autophagosome vesicle area per cell in human H4 cells at 7.3 uM after 24 hrs by high throughput fluorescence microscopy relative to control; method in brief: as §3
[33] = system: H4; experiment: Increase in light chain 3-GFP+ autophagosome vesicle intensity per cell in human H4 cells at 7.3 uM after 24 hrs by high throughput fluorescence microscopy relative to control; method in brief: as §3
[34] = system: H4; experiment: Induction of light chain 3-GFP level in human H4 cells at 7.3 uM after 24 hrs by high throughput fluorescence microscopy relative to control; method in brief: as §2

Compound | Activity [8] [%] | Activity [9] [%] | Activity [10] [%] | Activity [11] [%] | Activity [12] [%] | Activity [13] [%] | Activity [14] [%] | Activity [23] [%] | Activity [24] [%] | Activity [25] [%] | other results
C=CCNC1=C2C[C@@H](C)C[C@H](OC)[C@H](O)[C@@H](C)/C=C(\C)[C@H](OC(N)=O)[C@@H](OC)/C=C\C=C(/C)C(=O)NC(=CC1=O)C2=O [TANESPIMYCIN] |  |  |  |  |  |  |  |  |  |  | Activity [1]: 293.36%; Activity [2]: 364.98%; Activity [3]: 385.49%; Activity [4]: 66.89%
CCCC[C@@H](C=O)NC(=O)[C@H](CC(C)C)NC(=O)[C@H](CC(C)C)NC(C)=O (Ac-Leu-Leu-[Nle]-aldehyde) | 72.86 | 84.85 | 88.42 | 124.56 | 104.95 | 91.35 | 95.45 |  |  |  | Activity [5]: 277.88%; Activity [6]: 362.79%; Activity [7]: 495.29%; Activity [15]: 96.31%
CCCNC(=O)[C@H]1O[C@@H]1C(=O)N[C@H](C(=O)N1CCC[C@H]1C(=O)OC)[C@@H](C)CC | 65.94 | 79.82 | 86.43 | 115.2 | 110.18 | 81 | 89.11 |  |  |  | Activity [16]: 197.44%; Activity [17]: 239.2%; Activity [18]: 272.48%; Activity [19]: 132.2%
CC1(C)C(C=C(Cl)Cl)C1C(=O)OC(C#N)c1cccc(Oc2ccccc2)c1 (stereo not drawn) [ALPHA-CYPERMETHRIN] |  |  |  | 94.75 | 95.28 | 98.36 | 103.75 | 33.75 | 29.13 | 58.22 | Activity [20]: 97.45%; Activity [21]: 200.12%; Activity [22]: 208.14%; Activity [26]: 174.74%
C/C1=C/C(=O)O[C@@H]2C[C@@H](CC[C@H](C)/C=C\CC1)O[C@@](O)([C@@H]1CSC(=O)N1)C2 [LATRUNCULIN B] |  |  |  |  |  |  |  |  |  |  | Activity [16]: 263.28%; Activity [17]: 334.83%; Activity [18]: 723.64%; Activity [19]: 27.55%
N#Cc1cc2c(OCC(O)CN3CCN(C(c4ccccc4)c4ccccc4)CC3)cccc2[nH]1 (stereo unspecified) | 65.87 | 59.79 | 72.4 | 90.63 | 108.53 | 101.77 | 90.03 |  |  |  | Activity [27]: 275.43%; Activity [28]: 329.96%; Activity [29]: 224.74%; Activity [30]: 94.7%
CC(C)(c1ccc(OCC2CO2)cc1)c1ccc(OCC2CO2)cc1 (stereo unspecified) |  |  |  | 96.5 | 84.65 | 95.85 | 91.78 | 44.65 | 53.06 | 58.53 | Activity [31]: 156.58%; Activity [32]: 175.52%; Activity [33]: 182.11%; Activity [34]: 132.48%
CC1(C)[C@@H](O)C[C@H]2[C@](C)(O)[C@@H]3CC[C@@H]4[C@@H](O)[C@@]3(C[C@@H](O)[C@@]21O)C[C@@]4(C)O [GRAYANOTOXIN III] |  |  |  | 95.81 | 96.23 | 90.49 | 91.03 | 45.44 | 39.37 | 39.83 | Activity [20]: 129.36%; Activity [21]: 154.31%; Activity [22]: 210.65%; Activity [26]: 130.17%
COc1ccc2c(c[n+](C)c3c4cc5c(cc4ccc23)OCO5)c1OC.[Cl-] [CHELERYTHRINE CHLORIDE] |  |  |  | 101.43 | 100.4 | 108.72 | 106.48 | 30.83 | 22.01 | 33.84 | Activity [5]: 195.46%; Activity [6]: 229.91%; Activity [7]: 213.88%; Activity [15]: 110.26%
CCOC(=O)[C@H]1O[C@@H]1C(=O)N[C@@H](CC(C)C)C(=O)NCCC(C)C [ALOXISTATIN] |  |  |  | 84.82 | 76.35 | 79.98 | 91.33 | 48.31 | 53.97 | 39.61 | Activity [31]: 169.98%; Activity [32]: 195.1%; Activity [33]: 244.88%; Activity [34]: 119.19%
